As a reminder, the IC50 is the concentration that inhibits the measured activity by half. The term half-life denotes the time needed for the level to fall by half in the phase considered. Read a low half-life as rapid decline.

10 molecules from ChEMBL document CHEMBL2029305, “N-Acyl and N-sulfonyloxazolidine-2,4-diones are pseudo-irreversible inhibitors of serine proteases” (Bioorg Med Chem Lett, 2012) can be followed below.

Data set [1] is filed under the species Sus scrofa. Put plainly: Inhibition of porcine pancreatic elastase using N-Suc-(L-Ala)3-p-nitroaniline at 50 to 500 uM. Conditions: TDE = time-dependent effect.
For a further data set, the target named is T1, Cathepsin G (Homo sapiens, UniProt P08311).
T1 sequence (P08311 whole entry): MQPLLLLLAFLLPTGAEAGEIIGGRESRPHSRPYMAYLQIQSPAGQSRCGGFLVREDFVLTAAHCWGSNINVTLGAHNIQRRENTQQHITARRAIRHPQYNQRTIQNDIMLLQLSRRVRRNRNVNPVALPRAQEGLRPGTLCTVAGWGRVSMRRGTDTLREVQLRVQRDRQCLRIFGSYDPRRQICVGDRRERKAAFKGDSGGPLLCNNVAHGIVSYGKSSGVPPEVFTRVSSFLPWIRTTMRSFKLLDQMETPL
Put plainly: Inhibition of cathepsin G using Suc-Ala-Ala-Pro-Phe-p-nitroanilide as substrate after 30 mins.

The species named for data set [2] is Sus scrofa. The data set can be described thus: Inhibition of porcine pancreatic elastase using N-Suc-(L-Ala)3-p-nitroaniline.
The target of another data set is T2, Neutrophil elastase (Homo sapiens, UniProt P08246).
T2 sequence (P08246 whole entry): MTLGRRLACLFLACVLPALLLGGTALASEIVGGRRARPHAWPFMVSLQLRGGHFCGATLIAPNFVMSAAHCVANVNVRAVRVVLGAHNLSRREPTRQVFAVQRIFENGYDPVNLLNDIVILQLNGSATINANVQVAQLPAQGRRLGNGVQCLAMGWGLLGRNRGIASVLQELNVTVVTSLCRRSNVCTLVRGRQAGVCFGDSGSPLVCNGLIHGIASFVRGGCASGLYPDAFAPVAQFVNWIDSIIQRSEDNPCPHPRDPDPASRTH
Put plainly: Inhibition of human neutrophil elastase using chromogenic substrate (N-MeOSuc-Ala-Ala-Pro-Val-p-nitroanilide after 120 mins.

For data set [3], the species on record is Sus scrofa. Put plainly: Inhibition of porcine pancreatic elastase using N-Suc-(L-Ala)3-p-nitroaniline assessed as remaining activity at 2.5 to 500 uM after 15 mins. Put shortly:
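PPE (5 µM) with inhibitor 2.5–500 µM in pH 7.25 HEPES, 15 min incubation; aliquots assayed for remaining activity (vt/v0) versus [I]/[E]0 ratio to estimate equivalents needed for inactivation.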

Data set [4] is filed under the species Sus scrofa. The data set can be described thus: Inhibition of porcine pancreatic elastase using N-Suc-(L-Ala)3-p-nitroaniline at 300 molar excess. In short, it runs like this:
(§1)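 Pre-incubation of PPE with 300- or 600-fold molar excess of inhibitor; residual activity measured with N-Suc-(L-Ala)3-p-nitroanilide.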

A short description of data set [5]: Half life of the compound in phosphate buffer at pH 7.4. It counts as physicochemical. In short, it runs like this:
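Hydrolysis in phosphate buffer, pH 7.4, at 37 °C; half-life in min.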

For data set [6], the species on record is Sus scrofa. The data set can be described thus: Inhibition of porcine pancreatic elastase using N-Suc-(L-Ala)3-p-nitroaniline at 600 molar excess. In short, it runs like this:
as §1

Data set [7] can be described thus: Drug degradation in methanol assessed as 2-(methoxycarbonyloxy)propan-2-yl 4-methoxybenzoylcarbamate formation at room temperature for 10 mins by TLC analysis in the presence of sodium methoxide. It counts as physicochemical.
The nature of data set [8]: Drug degradation in CD3ONa/CD3OD solution assessed as methyl 4-methoxybenzoate formation at room temperature after 15 mins by 1H-NMR analysis in the presence of sodium methoxide. As to conditions: 0.25 h. It counts as physicochemical.
The nature of data set [9]: Drug degradation in CD3ONa/CD3OD solution assessed as 2-(methoxycarbonyloxy)propan-2-yl 4-methoxybenzoylcarbamate formation at room temperature for 15 mins by 1H-NMR analysis in the presence of sodium methoxide. It counts as physicochemical. As to conditions: 0.25 h.
Data set [10] can be described thus: Drug degradation in methanol assessed as methyl 4-methoxybenzoate formation at room temperature for 10 mins by TLC analysis in the presence of sodium methoxide. It counts as physicochemical.

Activity calls are given as the source filed them.

Turning to `CC1(C)OC(=O)N(Cc2ccccc2)C1=O`, the inhibition entry was “tde” in the data set listed under Sus scrofa [1] and “Dose-dependent effect” in the data set listed under Sus scrofa [2]. Moreover, the values for the concentration for half-maximal inhibition (IC50) on Cathepsin G and at Neutrophil elastase were 2.1 µM and 15.6 µM, respectively.
As for `COc1ccc(C(=O)N2C(=O)OC(c3ccccc3)C2=O)cc1` (stereo not drawn), the inhibition result in the data set filed under Sus scrofa [1] was “tde”; in the data set listed under Sus scrofa [2], “Dose-dependent effect”. On Neutrophil elastase, this molecule gave an IC50 of 15.6 µM. In addition, the Activity in the data set listed under Sus scrofa [3] is under 20%.
On to `COc1ccc(N2C(=O)OC(C)(C)C2=O)cc1`, for which the inhibition result in the data set filed under Sus scrofa [4] is “inactive”. Besides, on Neutrophil elastase, the IC50 was over 500 µM.
Take `Cc1ccc(S(=O)(=O)N2C(=O)OC(C)(C)C2=O)cc1`: the results for the inhibition entry in the data set filed under Sus scrofa [1] and in the data set filed under Sus scrofa [2] were “tde” and “Dose-dependent effect”, respectively. The half-life in [5] was determined as 6.86 min. Further, inhibition on Neutrophil elastase was half-maximal at 2.6 µM (IC50). The Activity in the data set listed under Sus scrofa [3] is under 20%.
`COc1ccc(C(=O)N2C(=O)OC(C)C2=O)cc1` (stereo not drawn): the values for the inhibition result in the data set listed under Sus scrofa [1] and in the data set listed under Sus scrofa [2] were “tde” and “Dose-dependent effect”, respectively. The same molecule displayed a half-maximal inhibitory concentration (IC50) on Neutrophil elastase of over 500 µM. The Activity in the data set listed under Sus scrofa [3] was under 20%.
In the case of `CC1(C)OC(=O)N(c2ccc([N+](=O)[O-])cc2)C1=O`, the inhibition result in the data set listed under Sus scrofa [4] is “inactive”. The molecule further gave an IC50 at Neutrophil elastase of over 500 µM.
Regarding `COc1ccc(N2C(=O)OC(C)C2=O)cc1` (stereo not drawn), the inhibition entry in the data set listed under Sus scrofa [6] was “inactive”. For the same molecule, the IC50 on Neutrophil elastase was over 500 µM.
Take `CC1OC(=O)N(Cc2ccccc2)C1=O` (stereo not drawn): the inhibition entry in the data set listed under Sus scrofa [6] is “inactive”. The molecule also came in with an IC50 at Neutrophil elastase of over 500 µM.
Turning to `COc1ccc(C(=O)N2C(=O)OC(C)(C)C2=O)cc1`, the inhibition result in the data set listed under Sus scrofa [1] was “tde”; in the data set filed under Sus scrofa [2] it was “Dose-dependent effect”. Further, the results for the IC50 on Cathepsin G and against Neutrophil elastase were 14.2 µM and 10.2 µM, respectively. For the same molecule, the Drug degradation entry in data set [7], in data set [8], in [9] and in data set [10] was “Active” in each case. The half-life in [5] came to 16.7 min. For the same molecule, the Activity in the data set filed under Sus scrofa [3] was under 20%.
In the case of `CC1OC(=O)N(c2ccc([N+](=O)[O-])cc2)C1=O` (stereo not drawn), the inhibition entry in the data set listed under Sus scrofa [4] is “inactive”. The half-life in data set [5] came out at 38.7 min. The molecule also came in with an IC50 against Neutrophil elastase of over 500 µM.
